OX1R antag-1 = OX1R (HCRTR1) antagonists, primary screen, fluorescence, CHO/OX1R cells, Fluo-8 calcium, orexin A. actives 0.43% (n = 330,000). Orexin/Hypocretin receptor type 1 (Homo sapiens), O43613. Fluo-8 calcium fluorescence. inhibition, % at 5 µM;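 active = inhibition above its plate's threshold, mean inhibition of all tested compounds on the plate plus 3 SD, cut at about 37% in these data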
GPR7 antag = GPR7 receptor antagonists, primary screen, cell-based, fluorescence, single concentration. Neuropeptides B/W receptor type 1 (Homo sapiens), P48145. GPR7-expressing cells, fluorescence antagonist assay. inhibition, % at 4.4 µM. actives 1.1% (n = 290,000); in the data active = inhibition above about 16%, passing the limit was not always enough;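 note: cells stimulated with the agonist NPW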
TAAR1 antagonist = human TAAR1 antagonists, primary screen, Fluo-8 calcium fluorescence, CHO RD-HGA16 cells; Trace amine-associated receptor 1 (Homo sapiens), Q96RJ0; antagonist; inhibition, % at 3 µM; actives 1.5% (n = 360,000); AID 624466, 2012;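 active = inhibition above a per-plate cutoff, the mean inhibition of test compounds on that plate plus 3 SD, cut at about 49% in these data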
Target sequence (Q96RJ0 whole entry, looked up): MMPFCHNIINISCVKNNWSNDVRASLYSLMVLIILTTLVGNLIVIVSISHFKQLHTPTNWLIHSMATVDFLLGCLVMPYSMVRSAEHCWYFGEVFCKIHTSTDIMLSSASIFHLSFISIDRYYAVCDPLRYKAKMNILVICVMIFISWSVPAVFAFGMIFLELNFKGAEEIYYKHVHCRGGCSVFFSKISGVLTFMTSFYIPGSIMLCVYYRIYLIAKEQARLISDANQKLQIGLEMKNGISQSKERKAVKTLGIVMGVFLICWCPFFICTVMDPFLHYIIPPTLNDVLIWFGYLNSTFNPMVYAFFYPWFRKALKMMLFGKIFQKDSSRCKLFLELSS
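System: RD-HGA16 CHO cells with stable hTAAR1 and Gα16 | Probe or stimulus: EC80 β-phenethylamine stimulus | Dosing: 3 µM, single point | Times: Dye loading 75 min at 37 °C, then 30 min room temperature | Measured by: Fluo-8 calcium-sensitive fluorescence | Read-out basis: % inhibition of agonist calcium response | Replicates: n of 1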
OX1R antag-2 = antagonists of human orexin 1 receptor (OX1R); Orexin/Hypocretin receptor type 1 (Homo sapiens), O43613; OX1R-expressing cells, FRET antagonist read-out; inhibition, % at 6.6 µM; actives 1.8% (n = 330,000); AID 485270, 2010; in the data active = inhibition mostly above about 38%, no sharp cut-off; inactive = mostly below about 40%
CHO parental Ca = ATP-evoked calcium signal inhibitors, parental CHO, primary screen, counter-screen for OX1R antagonist project, cell-based, fluorescence, Fluo-8 calcium dye; parental CHO-K1, ATP-induced calcium, Fluo-8 fluorescence; inhibition, % at 5.6 µM; actives 0.63% (n = 330,000); AID 463079, 2010;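 active = inhibition above that plate's mean sample inhibition plus 3 SD, cut at about 26% in these data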
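Test system: untransfected parental CHO cell line; also added: ATP stimulus; dosing: 5.6 µM, single dose; signal: calcium-sensitive Fluo-8 fluorescence; measure: percent inhibition of ATP-evoked calcium rise, normalized to controls; benchmarks: low control ATP plus DMSO, high control DMSO only; replication: one well per compound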
TAAR1 agonist = human TAAR1 agonists, primary screen, Fluo-8 calcium fluorescence, CHO RD-HGA16 cells; vehicle wells 0%, saturating PEA agonist 100%; activation, % at 3 µM; Trace amine-associated receptor 1 (Homo sapiens), Q96RJ0; actives 0.99% (n = 360,000); AID 624467, 2012;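 active = activation above the mean activation of all test compounds in the run plus 3 SD, cut at about 38% in these data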
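Repeats: no replicates (n 1) | Material: CHO-derived RD-HGA16 cells with stable Gα16 and human TAAR1 | Technique: Kinetic Fluo-8 calcium fluorescence | Schedule: 17-24 h seeding, 75 min 37 °C dye, 30 min RT | Evaluation: % activation from peak over basal fluorescence ratio, DMSO-to-PEA scaled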
Each line names hits and unclear results; the compound was inactive in the other large screens. Compounds with a hit are over-represented: about 4.5% of the library has one in this group of screens.

N=c1n(Cc2ccc(Cl)cc2)c2ccccc2n1CC(O)COc1ccccc1 (stereo not drawn)	OX1R antag-1 75, GPR7 antag 47, CHO parental Ca 72
O=C1c2ccccc2-c2onc3ccc(NCCCn4ccnc4)c1c23	OX1R antag-1 57.4, OX1R antag-2 46.4, CHO parental Ca 39.9 (no result: TAAR1 antagonist, TAAR1 agonist)
CN(C)S(=O)(=O)c1ccc(-c2csc(N/N=C/c3ccc(O)cc3)n2)cc1	TAAR1 antagonist 77
O=C(NCCc1ccc(Cl)cc1)Nc1ccc(Cl)cc1	TAAR1 agonist 42.3
COc1ccc2nc3ccccc3nc2c1N	OX1R antag-2 55
COc1ccc(Cc2c(-c3ccc(F)cc3)nc3cc(C)c(Br)c(C)n23)c(C)c1	none (no result: OX1R antag-1, GPR7 antag, OX1R antag-2, CHO parental Ca)
CC1=C/C(=C\C=C(C#N)C#N)N(C)c2ccccc21	OX1R antag-1 44, CHO parental Ca 33
Cc1cc(N2CCC(C)CC2)nc(SCC(=O)c2ccccc2)n1	TAAR1 antagonist 53.9
O=C(c1ccccc1)c1ccc(C(=O)N2CCCC(C(F)(F)F)C2)cc1 (stereo not drawn)	none (no result: GPR7 antag)
O=C(Nc1ccc(Cl)cc1)NC1CCCCC1Cc1ccco1 (stereo not drawn)	OX1R antag-2 46.5
COc1ccc(-c2nc3scc(-c4ccccc4)n3n2)cc1	OX1R antag-2 67
CCN(CC(=O)Nc1ccccc1C(F)(F)F)C(=O)CCc1nc2sc3c(c2c(=O)[nH]1)CCCC3	OX1R antag-2 42 (no result: GPR7 antag)
Cc1cc(C(=O)CSc2nc(N)cc(=O)[nH]2)c(C)n1-c1ccc(OC(F)F)cc1	CHO parental Ca 38
CC1C(=O)N(Cc2ccc(F)cc2)c2ccccc2N1C(=O)c1c(F)cccc1F (stereo not drawn)	none
CCC(=O)N(CC)C1=C(O)c2ccccc2C(=O)C1=O	OX1R antag-2 58
O=C(COC(=O)c1cc[n+]([O-])cc1)NC(=O)c1ccc(OC(F)F)cc1	none (no result: GPR7 antag)
COc1ccc(NC(=O)c2cc(C3CCCCN3S(=O)(=O)Cc3ccccc3)on2)cn1 (stereo not drawn)	none (no result: OX1R antag-1, GPR7 antag, OX1R antag-2, CHO parental Ca)
COC(=O)c1ccccc1NC(=O)COc1ccccc1	OX1R antag-2 41
CC(C)(C)OC(=O)N1C[C@@]23C[C@H](c4cccc(F)c4)[C@@H](C[C@@H]2S1(=O)=O)O3	none (no result: OX1R antag-1, GPR7 antag, OX1R antag-2, CHO parental Ca)
COC(=O)c1cc2c(c3c4cc(C)ccc4n(S(=O)(=O)c4ccc(C)cc4)c13)C(=O)N(Cc1ccc(C(F)(F)F)cc1)C2	none (no result: OX1R antag-1, GPR7 antag, OX1R antag-2, CHO parental Ca)
CCOC(=O)c1nn(-c2cccc(OC)c2)c(-c2ccccc2)c1C(=O)c1ccccc1	TAAR1 antagonist 56.5, OX1R antag-2 55.5
O=C(NC(=S)Nc1ccc(-c2ccccc2)cc1)c1ccccc1	none (no result: OX1R antag-1, GPR7 antag, OX1R antag-2, CHO parental Ca)
COc1ccc(S(=O)(=O)Nc2ccccc2C(F)(F)F)cc1	none
O=C(C1=C[C@@H](c2coc3ccccc3c2=O)C[C@@H](OCc2ccc(CO)cc2)O1)N1CCN(Cc2ccc3c(c2)OCO3)CC1	none
CCOC(=O)[C@@H]1[C@H]2COc3ccccc3[C@H]2N2C(=O)N(c3ccc(C(F)(F)F)cc3)C(=O)[C@]12C	CHO parental Ca 46
CCN(CCN(C)C)C(=O)c1ccc2c(c1NCCO)C(=O)c1ccccc1C2=O	OX1R antag-2 75
O=C1NC(=O)/C(=C/c2cccc3ccccc23)S1	OX1R antag-2 29.8
COc1cc(NC(=O)C2CCCN(S(=O)(=O)c3cccc4nsnc34)C2)cc(OC)c1 (stereo not drawn)	OX1R antag-2 48
Cc1cc(C)c(NC(=S)NC(NC(=O)c2ccccc2)C(Cl)(Cl)Cl)c(C)c1 (stereo not drawn)	none
CCOC(=O)Cn1ccc(NC(=O)c2ccc3c(c2)OCO3)n1	none
O=C(CCc1ccccc1)Nc1cccc(NC(=O)CCc2ccccc2)c1	OX1R antag-2 48
COc1ccc(S(=O)(=O)N(C)CC(=O)Nc2ccc(C(F)(F)F)cc2)cc1Cl	CHO parental Ca 32

Screening results (PubChem BioAssay)
